An excerpt weighted towards active compounds, which were near 2.6% of everything screened.
rCAG RNA binder: molecules binding r(CAG) RNA repeats; r(CAG) RNA repeat, TO-PRO-1 dye displacement fluorescence; inhibition, % at 3 µM; 1.3% of 370,000 active; AID 651821;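 active = inhibition above the plate cutoff, the mean of all test compounds on that plate plus 3 SD, cut at about 35% in these data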;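 note: higher means more dye released from RNA so lower well fluorescence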
NadD block: inhibitors of Staphylococcus aureus NadD | purified NadD enzyme, colorimetric absorbance read-out | inhibition, % at 20 µM | 0.78% of 360,000 active; in the data active = inhibition above about 26%
ABHD5 PLIN5 PPI: inhibitors of human ABHD5-perilipin-5 interaction; Split G. princeps luciferase complementation, luminescence, 4 h; 0.78% of 360,000 active; inhibition, % at 4 µM;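 active = inhibition above the mean inhibition across every tested compound plus 3 SD, cut at about 22% in these data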
Target sequence (Q00G26 whole entry, looked up): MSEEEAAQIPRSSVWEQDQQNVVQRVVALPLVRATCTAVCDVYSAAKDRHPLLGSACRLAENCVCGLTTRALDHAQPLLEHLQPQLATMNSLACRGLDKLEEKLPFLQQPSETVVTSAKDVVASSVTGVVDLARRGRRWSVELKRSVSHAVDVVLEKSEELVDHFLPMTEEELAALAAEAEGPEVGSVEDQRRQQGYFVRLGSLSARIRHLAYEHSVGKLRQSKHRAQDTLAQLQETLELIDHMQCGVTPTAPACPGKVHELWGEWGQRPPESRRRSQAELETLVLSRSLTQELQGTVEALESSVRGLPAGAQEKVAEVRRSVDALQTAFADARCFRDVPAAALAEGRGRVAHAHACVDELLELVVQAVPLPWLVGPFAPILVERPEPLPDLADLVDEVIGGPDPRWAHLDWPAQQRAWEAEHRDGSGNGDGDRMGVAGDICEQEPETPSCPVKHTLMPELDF
Target sequence (Q8WTS1 whole entry, looked up): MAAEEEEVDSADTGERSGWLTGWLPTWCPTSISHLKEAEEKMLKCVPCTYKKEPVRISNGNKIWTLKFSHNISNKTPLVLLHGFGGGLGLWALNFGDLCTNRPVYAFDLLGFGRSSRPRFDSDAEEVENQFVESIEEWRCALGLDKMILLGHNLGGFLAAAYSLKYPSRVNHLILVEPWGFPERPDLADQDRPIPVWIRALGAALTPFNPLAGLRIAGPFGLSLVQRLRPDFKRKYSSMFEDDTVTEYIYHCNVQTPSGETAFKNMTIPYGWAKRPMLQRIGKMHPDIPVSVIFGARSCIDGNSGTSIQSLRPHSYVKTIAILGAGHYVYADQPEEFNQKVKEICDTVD
HCV core dimer: blocks dimerization of HCV core protein. TR-FRET GST/Flag-core106 dimerization, 1536-well. inhibition, % at 5 µM. 0.33% of 300,000 active. AID 1899;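 active = inhibition above the mean of all tested compounds plus 3 SD, set per screening campaign, cut at about 45% in these data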
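Assay system: GST-tagged and Flag-tagged HCV core protein residues 1-106 / Times: compound-protein-antibody incubation 4 h at 22.5 °C / Signal: time-resolved FRET, ex 340 nm, em 617 and 671 nm / Evaluation: % inhibition based on acceptor/donor emission ratio / Benchmarks: wells lacking GST-core106 and wells with excess unlabelled core106 / Repeats: singlicate, one well per compound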
A number is an active result.

How did C[C@H](O)[C@@H]1CN2CCc3c([nH]c4cccc(-c5ccccc5)c34)[C@@H]2C[C@@H]1N(C)CC1CCCCC1 do in these assays?
rCAG RNA binder: inactive

How did C#CCOCCOCCOCCNc1nc(N2CCN(C(=O)C(Cc3cc4ccccc4[nH]3)n3cc(C(N)C(C)CC)nn3)CC2)nc(N2CCN(C(=O)C(Cc3cc4ccccc4[nH]3)n3cc(C(N)C(C)CC)nn3)CC2)n1 (centres undefined) do in these assays?
NadD block: 42; HCV core dimer: inactive

What do the screens show for `CC1=Nc2nc(N3CCCCCC3)c(C#N)c3c4c(nc(c23)N1)N(c1ccc2ccccc2c1)C(=O)C4`?
NadD block: 55.0; ABHD5 PLIN5 PPI: inactive; HCV core dimer: inactive

What do the screens show for `N=c1n(CCN2CCCCC2)c2ccccc2n1CC(=O)c1ccc(Cl)c(Cl)c1`?
rCAG RNA binder: inactive; NadD block: inactive; ABHD5 PLIN5 PPI: 22.0; HCV core dimer: inactive

How did C/C(=N/Nc1ccc(C(=O)c2c(C)cc3ccccn23)cc1[N+](=O)[O-])c1ccc(O)cc1 do in these assays?
rCAG RNA binder: inactive; NadD block: 32; ABHD5 PLIN5 PPI: inactive

How did Cc1cc(C=C2C(=O)CCCC2=O)c(C)n1-c1ccccc1 do in these assays?
rCAG RNA binder: inactive; NadD block: inactive; ABHD5 PLIN5 PPI: inactive; HCV core dimer: 55.1

How did CN(Cc1cn(Cc2cccc(Cl)c2)nn1)C1CN(Cc2cn(Cc3cccc(Cl)c3)nn2)S(=O)(=O)C1 (centres undefined) do in these assays?
rCAG RNA binder: inactive; NadD block: inactive; ABHD5 PLIN5 PPI: inactive

How did CS(=O)(=O)c1ccc(C(=O)N2CCN(C(=O)c3ccco3)CC2)cc1 do in these assays?
rCAG RNA binder: inactive; NadD block: inactive; ABHD5 PLIN5 PPI: inactive

Results for Brc1cc(Br)c2ncnc(N3CCCCC3)c2c1 ?
rCAG RNA binder: inactive; NadD block: inactive; ABHD5 PLIN5 PPI: inactive; HCV core dimer: 60.7

How did COC(C[C@H]1O[C@@H]1C(=O)COCc1ccccc1)OC do in these assays?
rCAG RNA binder: inactive; HCV core dimer: inactive

What do the screens show for `O=C(CSc1nnc(NC2CCCCC2)s1)Nc1ccc2c(c1)C(=O)c1ccccc1C2=O`?
rCAG RNA binder: inactive; NadD block: 45.9; ABHD5 PLIN5 PPI: inactive; HCV core dimer: inactive

What do the screens show for `CC1(C(=O)NS(=O)(=O)c2ccc(F)cc2F)CCN1C(=O)CC1CCCC1` (centres undefined)?
rCAG RNA binder: inactive; NadD block: inactive; ABHD5 PLIN5 PPI: inactive

What do the screens show for `CC(C)(C)NC(=O)C[C@H]1C[C@H](C(=O)N2CCOCC2)[C@@]2(CCC3CCCC3)c3[nH]c4cc(-c5ccco5)ccc4c3CCN2C1=O`?
NadD block: inactive; ABHD5 PLIN5 PPI: 32

How did CC(=O)Nc1ccc(NC(=O)c2nc(S(=O)(=O)Cc3cccc(C)c3)ncc2Cl)cc1 do in these assays?
rCAG RNA binder: inactive; NadD block: inactive; ABHD5 PLIN5 PPI: 65.6; HCV core dimer: inactive

What do the screens show for `Cc1cc(C)n2nc(C(=O)Nc3ccc4c(c3)OCO4)nc2n1`?
rCAG RNA binder: inactive; NadD block: inactive; ABHD5 PLIN5 PPI: inactive; HCV core dimer: 47.0

How did O=C(O)c1cc(-c2ccc(Cl)cc2)n(-c2ccc(Cl)cc2)n1 do in these assays?
rCAG RNA binder: inactive; NadD block: inactive; ABHD5 PLIN5 PPI: inactive; HCV core dimer: inactive

Results for COc1ccc(CN2C3=N[C@H](c4ccccc4)CC(=O)N3/C(=C\c3ccccc3)C2c2ccco2)c(OC)c1 (some centres undefined) ?
rCAG RNA binder: inactive

Results for CCOc1cc(/C=C2\C(=O)N(c3nc(-c4ccc(Br)cc4)cs3)N=C2c2ccccc2)ccc1O ?
NadD block: 76.5; ABHD5 PLIN5 PPI: inactive; HCV core dimer: 54.6

How did CCCC[C@H](C(=O)N(CC)c1ccccc1)[C@@H](O)c1ccc(C(C)=O)cc1 do in these assays?
rCAG RNA binder: inactive

What do the screens show for `Cc1ccc(-n2nnnc2SCC(=O)Nc2ccc3c(c2)COC3=O)cc1C`?
rCAG RNA binder: inactive; NadD block: inactive; ABHD5 PLIN5 PPI: inactive; HCV core dimer: 49

What do the screens show for `CN(C)CCCN(C(=O)c1ccc2c(c1)OCCO2)c1nc2cc3c(cc2s1)OCO3`?
rCAG RNA binder: inactive; NadD block: inactive; ABHD5 PLIN5 PPI: inactive; HCV core dimer: inactive

How did COc1ccc2cc3c(N)nn(C(=O)c4ccc(Cl)c([N+](=O)[O-])c4)c3nc2c1 do in these assays?
rCAG RNA binder: inactive; NadD block: inactive; ABHD5 PLIN5 PPI: inactive; HCV core dimer: 48.1

Results for CCn1cc(Cl)c(C(=O)N2N=C(c3ccc4ccccc4c3)CC2c2ccccc2O)n1 (centres undefined) ?
rCAG RNA binder: inactive; NadD block: 35.0; ABHD5 PLIN5 PPI: inactive; HCV core dimer: inactive

How did CC(C)CC1=C/C(=C/c2ccc(-c3ccccc3)o2)C(=O)O1 do in these assays?
rCAG RNA binder: 44; NadD block: 74; ABHD5 PLIN5 PPI: inactive; HCV core dimer: inactive

How did O=C(O)c1cc(NS(=O)(=O)c2ccc3ccccc3c2)ccc1O do in these assays?
rCAG RNA binder: inactive; NadD block: inactive; ABHD5 PLIN5 PPI: inactive; HCV core dimer: inactive

Results for CCC(=O)c1ccc(OCC(=O)O)cc1 ?
rCAG RNA binder: inactive; NadD block: inactive; ABHD5 PLIN5 PPI: inactive

How did O=C(CN1C(=O)/C(=C/c2cccc(Cl)c2)SC1=S)NC1C=CS(=O)(=O)C1 (centres undefined) do in these assays?
rCAG RNA binder: inactive; NadD block: inactive; ABHD5 PLIN5 PPI: inactive; HCV core dimer: inactive

How did C[C@@H]1CN([C@H](C)CO)C(=O)c2cc(Br)cnc2O[C@H]1CN(C)C(=O)c1ccc(F)cc1 do in these assays?
rCAG RNA binder: inactive

What do the screens show for `C#CCOCCOCCOCCNc1nc(N2CCN(C(=O)[C@H](CCCCN)n3cc([C@@H](N)CC(C)C)nn3)CC2)nc(N2CCN(C(=O)[C@H](Cc3cc4ccccc4[nH]3)n3cc([C@@H](N)Cc4ccc(O)cc4)nn3)CC2)n1`?
NadD block: inactive; ABHD5 PLIN5 PPI: 25; HCV core dimer: inactive

How did CSC(=Cc1ccc(C(=O)c2ccc(C)cc2)n1C)S(C)=O (centres undefined) do in these assays?
rCAG RNA binder: inactive

What do the screens show for `O=C(/C=C/c1ccncc1)c1ccc(NC(=O)c2ccccc2F)cc1`?
NadD block: inactive; ABHD5 PLIN5 PPI: 95.0; HCV core dimer: inactive

How did C=CCn1c(Cc2cccs2)nnc1SCC(=O)Nc1ccc(OCc2ccccc2)cc1 do in these assays?
rCAG RNA binder: inactive

Results for CCC(NC(=O)c1ccccc1Br)c1ccccc1 (centres undefined) ?
rCAG RNA binder: inactive; NadD block: inactive; ABHD5 PLIN5 PPI: inactive; HCV core dimer: inactive

How did CC1=CC(=O)c2c(O)ccc(O)c2C1=O do in these assays?
HCV core dimer: 70

How did Cc1cccc(C(=O)c2c(N)sc3c2CCC(C)C3)c1 (centres undefined) do in these assays?
rCAG RNA binder: inactive; NadD block: inactive; ABHD5 PLIN5 PPI: inactive; HCV core dimer: inactive

Results for CC(COc1ccccc1C#N)CN1CCC(C(O)(c2ccccc2)c2ccccc2)CC1 (centres undefined) ?
rCAG RNA binder: inactive

Results for Cc1ccc(S(=O)(=O)Nc2nc(C)c(NC(=O)OCCCl)s2)cc1 ?
rCAG RNA binder: inactive; NadD block: inactive; ABHD5 PLIN5 PPI: inactive; HCV core dimer: inactive

What do the screens show for `Cc1cccc(N2CCN(C(=O)CSc3ccsc3[N+](=O)[O-])CC2C)c1` (centres undefined)?
rCAG RNA binder: inactive; NadD block: inactive; ABHD5 PLIN5 PPI: inactive; HCV core dimer: 57.0

High-throughput results (PubChem BioAssay)
